Calls of active or inactive are those of the source. The calls are words filed in the database; no cut-off is given here.
Columns and labels:
Liver microsome [1] = assay: Effect on mitochondrial transmembrane potential in Wistar Han rat liver mitochondria energized with succinate assessed as mitochondrial transmembrane electropotential at 0.133 ug/mg of protein (reference value: 204.2 +/- 5.6 mV); assay type: functional
Liver microsome [2] = assay: Effect on mitochondrial transmembrane potential in Wistar Han rat liver mitochondria energized with succinate assessed as mitochondrial transmembrane electropotential at 1.333 ug/mg of protein (reference value: 204.2 +/- 5.6 mV); assay type: functional
In short: (§1)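 Isolated male Wistar rat liver mitochondria (1.5 mg protein) in 125 mM sucrose, 65 mM KCl, 5 mM KH2PO4, 2.5 mM MgCl2, 5 mM HEPES pH 7.4, 30°C, with 3 μM TPP+. Compound added for 1 min, then 10 mM succinate plus 3 μM rotenone. State 3 started with ADP (83.3 nmol/mg protein). ΔΨ read with a TPP+-selective electrode and calculated by the Kamo equation without binding correction.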

Liver microsome [3] = assay: Effect on mitochondrial transmembrane potential in Wistar Han rat liver mitochondria energized with succinate assessed as ADP depolarization at 0.067 ug/mg of protein (reference value: 25.3 +/- 2.1 mV); assay type: functional
MDA-MB-231 = assay: Cytotoxicity against human MDA-MB-231 cells at 0.125 to 2 ug/ml after 1 to 5 days by sulforhodamine B assay; assay type: functional, cell-based
In short: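 Sulforhodamine B growth assay in high-glucose DMEM with 10% FBS. Cancer cells seeded at 1×10^4 cells/ml; compound (0.125–2 μg/ml) added 24 h after seeding and left for 1, 3 or 5 days. Cells fixed, total mass stained. Expressed as % of untreated cells at the same time point. Mean ± SEM, five independent experiments.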

Liver microsome [4] = assay: Effect on mitochondrial transmembrane potential in Wistar Han rat liver mitochondria energized with succinate assessed as ADP depolarization at 1.333 ug/mg of protein (reference value: 25.3 +/- 2.1 mV); assay type: functional
Liver microsome [5] = assay: Effect on mitochondrial transmembrane potential in Wistar Han rat liver mitochondria energized with succinate assessed as ADP depolarization at 1.333 ug/mg of protein (reference value: 34.7 +/- 1.4 mV); assay type: functional
Liver microsome [6] = assay: Effect on mitochondrial transmembrane potential in Wistar Han rat liver mitochondria energized with succinate assessed as time duration of lag phase at 0.133 ug/mg of protein (reference value: 82.8 +/- 23.5 sec); assay type: functional; in short: as §1
Liver microsome [7] = assay: Effect on mitochondrial transmembrane potential in Wistar Han rat liver mitochondria energized with succinate assessed as ADP depolarization at 0.133 ug/mg of protein (reference value: 34.7 +/- 1.4 mV); assay type: functional
Liver microsome [8] = assay: Effect on mitochondrial transmembrane potential in Wistar Han rat liver mitochondria energized with succinate assessed as mitochondrial transmembrane electropotential at 0.06 ug/mg of protein (reference value: 216.0 +/- 7.4 mV); assay type: functional
Liver microsome [9] = assay: Effect on mitochondrial transmembrane potential in Wistar Han rat liver mitochondria energized with succinate assessed as ADP depolarization at 0.067 ug/mg of protein (reference value: 34.6 +/- 1.9 mV); assay type: functional
Liver microsome [10] = assay: Effect on mitochondrial transmembrane potential in Wistar Han rat liver mitochondria energized with succinate assessed as time duration of lag phase at 0.667 ug/mg of protein Rvb = 46.7 +/- 3.9 sec); assay type: functional; in short: as §1
Liver microsome [11] = assay: Effect on mitochondrial transmembrane potential in Wistar Han rat liver mitochondria energized with succinate assessed as ADP depolarization at 0.067 ug/mg of protein (reference value: 23.9 +/- 3.3 mV); assay type: functional
Liver microsome [12] = assay: Effect on mitochondrial transmembrane potential in Wistar Han rat liver mitochondria energized with succinate assessed as ADP depolarization at 1.333 ug/mg of protein (reference value: 23.9 +/- 3.3 mV); assay type: functional

C=C(C)[C@@H]1CC[C@]2(COC(=O)CC[n+]3ccc(N(C)C)cc3)CC[C@]3(C)[C@H](CC[C@@H]4[C@@]5(C)CC[C@H](OC(=O)CC[n+]6ccc(N(C)C)cc6)C(C)(C)[C@@H]5CC[C@]43C)[C@@H]12.[Cl-].[Cl-]
Activity (Liver microsome [1]): 206 mV
Activity (Liver microsome [2]): 199 mV
Activity (Liver microsome [3]): 24.7 mV
inhibition (MDA-MB-231): Active
Activity (Liver microsome [4]): 20.3 mV

C=C(C)[C@@H]1CC[C@]2(COC(=O)C[n+]3ccc(N(C)C)cc3)CC[C@]3(C)[C@H](CC[C@@H]4[C@@]5(C)CC[C@H](OC(=O)C[n+]6ccc(N(C)C)cc6)C(C)(C)[C@@H]5CC[C@]43C)[C@@H]12.[Cl-].[Cl-]
Activity (Liver microsome [5]): 25.2 mV
TIME (Liver microsome [6]): 0.0233 h
Activity (Liver microsome [7]): 29.8 mV
Activity (Liver microsome [8]): 209 mV

C=C(C)[C@@H]1CC[C@]2(COC(=O)C[N+](C)(C)C(C)C)CC[C@]3(C)[C@H](CC[C@@H]4[C@@]5(C)CC[C@H](OC(=O)C[N+](C)(C)C(C)C)C(C)(C)[C@@H]5CC[C@]43C)[C@@H]12.[Cl-].[Cl-]
Activity (Liver microsome [9]): 31.5 mV
TIME (Liver microsome [10]): 0.0146 h

C=C(C)[C@@H]1CC[C@]2(COC(=O)C(CC)[n+]3ccc(N(C)C)cc3)CC[C@]3(C)[C@H](CC[C@@H]4[C@@]5(C)CC[C@H](OC(=O)C(CC)[n+]6ccc(N(C)C)cc6)C(C)(C)[C@@H]5CC[C@]43C)[C@@H]12 (stereo partly drawn)
Activity (Liver microsome [11]): 22.3 mV
Activity (Liver microsome [12]): 21.8 mV

Reference: ChEMBL document CHEMBL3351723, “New derivatives of lupane triterpenoids disturb breast cancer mitochondria and induce cell death” (Bioorg Med Chem, 2014)
